Published values of several laboratories.
Each line is one published result; the experiments were not run side by side.

| Compound | target or system | assay | test system | conditions | quantity | value |
| --- | --- | --- | --- | --- | --- | --- |
| CCOC(=O)C1CCCN1C(=O)c1ccc(NCc2cnc3nc(N)nc(N)c3n2)cc1 (centres unmarked) | Cytochrome P450 1A2 (CYP1A2, Homo sapiens, UniProt P05177) | enzyme activity, inhibitor, luciferase |  | 10 µM | inhibition | -16% |
| CCNc1nc(Nc2ccc(F)c(Cl)c2)c2ccccc2n1 | Vero | cell growth or viability, MTT |  | 250 µg/mL | viability | 20.6% |
| COc1cc(C(=O)NC2CCN(C)CC2)c(F)cc1Nc1ncc(C(F)(F)F)c(Oc2cccc3c2C(=O)N(C)C3)n1 |  |  | human, plasma | oral, 200 mg, multiple doses, once daily, patients | Vd/F | 290 L |
| CC(C)(C)c1ccc(O)c(CN(Cc2cc(C(C)(C)C)ccc2O)C2CCC(NC(N)=O)CC2)c1 (centres unmarked) |  |  | male C57BL/6 mouse, plasma | intraperitoneal, 25 mg/kg, single dose | Cmax | 3620 ng/mL |
| Cc1cc(Nc2cc(N3CCN(C)CC3)nc(/C=C/c3ccccc3)n2)n[nH]1 |  |  | human, plasma | oral, 60 mg/m², patients | Vd/F | 1710 L |
| COC(=O)C1CCN(C(=O)c2ccc(NCc3cnc4nc(N)nc(N)c4n3)cn2)CC1 | Cytochrome P450 3A4 (CYP3A4, Homo sapiens, UniProt P08684) | enzyme activity, inhibitor, luciferase |  | 10 µM | inhibition | -7.93% |
| O=S(=O)(NNc1nnc(Cl)c2ccccc12)c1ccc(F)cc1 | Vero | cell growth or viability, MTT |  | 62.5 µg/mL | viability | 88.2% |
| Cn1cnc2c1c(=O)n(CC(=O)Nc1c(Cl)cccc1Cl)c(=O)n2C | Vero | cell growth or viability, MTT |  | 500 µg/mL | viability | 25.3% |
